# Measurements collected from several papers.
# PI4KA: Phosphatidylinositol 4-kinase alpha (PI4KA, Homo sapiens, UniProt P42356)
# HTR5A: 5-hydroxytryptamine receptor 5A (HTR5A, Homo sapiens, UniProt P47898)
# DRD4: D(4) dopamine receptor (DRD4, Homo sapiens, UniProt P21917)
SMILES,target,observed,action,method,concentration,notes,inhibition [%]
O=C(CSc1nc2nccnc2c(=O)n1CCc1ccccc1)Nc1nccs1,"Atypical kinase COQ8A, mitochondrial (COQ8A, Homo sapiens, UniProt Q8NI60)",enzyme activity,inhibitor,,10 µM,,10
O=C1N=C(N2CCCCN2)S/C1=C\c1ccc(F)cc1O,"Neurotensin receptor type 1 (NTSR1, Homo sapiens, UniProt P30989)",ligand displacement,,radioligand,10 µM,,< 10
Cn1cnc(Br)c1C1=CN(c2ncnc3[nH]cnc23)CCS1,"Mitogen-activated protein kinase kinase kinase 19 (MAP3K19, Homo sapiens, UniProt Q56UN5)",enzyme activity,inhibitor,radiometric,2 µM,,92.8
O=C(Oc1nsnc1N1CCN(c2ccccc2)CC1)N1CCCCC1,"Monoacylglycerol lipase ABHD6 (ABHD6, Homo sapiens, UniProt Q9BV23)",enzyme activity,inhibitor,fluorescence,1 µM,lysate,40
O=C(c1ccc(F)cc1)N(Cc1ccccc1)C1CCCCC1,"D(4) dopamine receptor (DRD4, Homo sapiens, UniProt P21917, del265-296)",cell-free assay,,,10 µM,,1
CS(=O)(=O)Nc1cccc(-c2csc(NC(=O)CSc3nc4nccnc4c(=O)n3CCc3ccccc3)n2)c1,PI4KA,enzyme activity,inhibitor,,10 µM,,5
CCN1CC(c2ccccc2)c2cc(OC)c(OC)c3c2C1Cc1cc2c(cc1-3)OCO2 (stereo not drawn),HTR5A,ligand displacement,,radioligand,10 µM,,-12.1
O=C(Nc1ccc(S(=O)(=O)N2CCC(Cl)CC2)cc1)c1ccc([N+](=O)[O-])o1,DRD4,ligand displacement,,radioligand,10 µM,,1
N#Cc1cc(Cn2c(N3CCCC3)nc3ccccc32)ccc1F,HTR5A,ligand displacement,,,10 µM,,-15
CC(C)CCn1c(SCC(=O)Nc2ccccc2C(F)(F)F)nc2nccnc2c1=O,PI4KA,enzyme activity,inhibitor,,10 µM,,< 20
CCCNc1nc2ccccc2n1Cc1ccc(Cl)cc1,HTR5A,ligand displacement,,,10 µM,,24.8
CCN(CC)c1ccc(C2Nc3ccc(C(=O)c4ccccc4)cc3NC3=C2C(=O)CC(C)(C)C3)cc1 (stereo not drawn),DRD4,ligand displacement,,radioligand,10 µM,,100
